≈ marks a conversion by molar mass, not a printed value.
What was measured:
Salmonella typhimurium [1] = experiment: Mutagenicity in Salmonella typhimurium TA100 at 0.3125 mg/ml after 48 hrs by AMES MPF assay in absence of Sprague-Dawley rat liver microsomal S9 fraction relative to baseline; assay type: toxicity, organism-based; conditions: salmonella enterica subsp. enterica serovar typhimurium
In short: (§1)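 Ames MPF fluctuation test with TA98/TA100. Overnight cultures (37 °C, 14–16 h) mixed with exposure medium; ±Aroclor-1254-induced rat liver S9 (final 4.5% v/v). Compounds in DMSO, 0.156–5 mg/mL. 90 min exposure at 37 °C, then indicator medium; 48 wells per concentration, 48 h at 37 °C, in triplicate. Yellow wells counted; fold induction over baseline (mean + 1 SD of zero-dose control).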

Salmonella typhimurium [2] = experiment: Mutagenicity in Salmonella typhimurium TA100 at 0.156 mg/ml after 48 hrs by AMES MPF assay in absence of Sprague-Dawley rat liver microsomal S9 fraction relative to baseline; assay type: toxicity, organism-based; conditions: salmonella enterica subsp. enterica serovar typhimurium; in short: as §1
Aspergillus flavus = experiment: Antifungal activity against Aspergillus flavus NRRL 980 after 72 hrs by broth microdilution assay; assay type: functional; conditions: NRRL 980, 72 h
In short: (§2)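 Compounds dissolved in DMSO, diluted in sterile distilled water from 4 to 0.0039 mg/mL. Molds grown on PDA at 25 °C for 5 days, suspended in double-strength PDB at 10⁵ spores/mL. Incubated at 25 °C for 72 h; mycelial growth read under stereo microscope. MIC = lowest concentration inhibiting visible growth. Ketoconazole reference.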

Salmonella typhimurium [3] = experiment: Mutagenicity in Salmonella typhimurium TA98 at 5 mg/ml after 48 hrs by AMES MPF assay in absence of Sprague-Dawley rat liver microsomal S9 fraction relative to baseline; assay type: toxicity, organism-based; conditions: salmonella enterica subsp. enterica serovar typhimurium; in short: as §1
Salmonella typhimurium [4] = experiment: Mutagenicity in Salmonella typhimurium TA100 at 1.25 mg/ml after 48 hrs by AMES MPF assay in absence of Sprague-Dawley rat liver microsomal S9 fraction relative to baseline; assay type: toxicity, organism-based; conditions: salmonella enterica subsp. enterica serovar typhimurium; in short: as §1
Fusarium solani = experiment: Antifungal activity against Fusarium solani NRRL 13414 after 72 hrs by broth microdilution assay; assay type: functional; conditions: NRRL 13414, 72 h; in short: as §2
Salmonella typhimurium [5] = experiment: Mutagenicity in Salmonella typhimurium TA100 at 1.25 mg/ml after 48 hrs by AMES MPF assay in presence of Sprague-Dawley rat liver microsomal S9 fraction relative to baseline; assay type: toxicity, organism-based; conditions: salmonella enterica subsp. enterica serovar typhimurium; in short: as §1
Salmonella typhimurium [6] = experiment: Mutagenicity in Salmonella typhimurium TA100 at 0.3125 mg/ml after 48 hrs by AMES MPF assay in presence of Sprague-Dawley rat liver microsomal S9 fraction relative to baseline; assay type: toxicity, organism-based; conditions: salmonella enterica subsp. enterica serovar typhimurium; in short: as §1
[Candida] zeylanoides = Antifungal activity against Candida zeylanoides NRLL Y 1774 after 48 hrs by broth microdilution assay; assay type: functional; conditions: Dujonia zeylanoides, NRLL Y 1774, 48 h
In short: (§3)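 Broth microdilution of DMSO stocks serially diluted in sterile water (4 to 0.0039 mg/mL). Yeasts grown on SDA at 37 °C for 24 h, suspended in double-strength PDB at 10⁵ spores/mL. Incubated at 37 °C for 48 h, then sprayed with 0.5% aqueous TTC. MIC = lowest concentration inhibiting visible growth. Ketoconazole reference.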

Pichia kudriavzevii = experiment: Antifungal activity against Candida krusei NRLL Y 7179 after 48 hrs by broth microdilution assay; assay type: functional; conditions: NRLL Y 7179, 48 h; in short: as §3
Salmonella typhimurium [7] = experiment: Mutagenicity in Salmonella typhimurium TA100 at 2.5 mg/ml after 48 hrs by AMES MPF assay in absence of Sprague-Dawley rat liver microsomal S9 fraction relative to baseline; assay type: toxicity, organism-based; conditions: salmonella enterica subsp. enterica serovar typhimurium; in short: as §1
Candida albicans = experiment: Antifungal activity against Candida albicans ATCC 90028 after 48 hrs by broth microdilution assay; assay type: functional; conditions: ATCC 90028, 48 h; in short: as §3
Salmonella typhimurium [8] = experiment: Mutagenicity in Salmonella typhimurium TA100 at 5 mg/ml after 48 hrs by AMES MPF assay in presence of Sprague-Dawley rat liver microsomal S9 fraction relative to baseline; assay type: toxicity, organism-based; conditions: salmonella enterica subsp. enterica serovar typhimurium; in short: as §1
Salmonella typhimurium [9] = experiment: Mutagenicity in Salmonella typhimurium TA98 at 2.5 mg/ml after 48 hrs by AMES MPF assay in presence of Sprague-Dawley rat liver microsomal S9 fraction relative to baseline; assay type: toxicity, organism-based; conditions: salmonella enterica subsp. enterica serovar typhimurium; in short: as §1
Salmonella typhimurium [10] = experiment: Mutagenicity in Salmonella typhimurium TA98 at 2.5 mg/ml after 48 hrs by AMES MPF assay in absence of Sprague-Dawley rat liver microsomal S9 fraction relative to baseline; assay type: toxicity, organism-based; conditions: salmonella enterica subsp. enterica serovar typhimurium; in short: as §1
Salmonella typhimurium [11] = experiment: Mutagenicity in Salmonella typhimurium TA98 at 0.156 mg/ml after 48 hrs by AMES MPF assay in absence of Sprague-Dawley rat liver microsomal S9 fraction relative to baseline; assay type: toxicity, organism-based; conditions: salmonella enterica subsp. enterica serovar typhimurium; in short: as §1
Aspergillus niger = experiment: Antifungal activity against Aspergillus niger ATCC 1094 after 72 hrs by broth microdilution assay; assay type: functional; conditions: ATCC 1094, 72 h; in short: as §2
Salmonella typhimurium [12] = experiment: Mutagenicity in Salmonella typhimurium TA98 at 1.25 mg/ml after 48 hrs by AMES MPF assay in absence of Sprague-Dawley rat liver microsomal S9 fraction relative to baseline; assay type: toxicity, organism-based; conditions: salmonella enterica subsp. enterica serovar typhimurium; in short: as §1
[13] = Cytotoxicity against mouse NIH/3T3 cells after 24 hrs by XTT assay; assay type: cell-based; conditions: NIH3T3, 24 h
In short: (§4)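 A549 cells in RPMI and NIH/3T3 cells in DMEM, each with fetal calf serum, antibiotics and 7.5% NaHCO₃, at 37 °C, 5% CO₂. Seeded at 20,000 cells/well, 24 h, then compounds added in medium at 500–3.9 doses (final DMSO <0.1%) for 24 h. XTT read after 3 h at 480 nm (ref 680 nm). IC₅₀ by non-linear regression; triplicates; cisplatin control.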

Salmonella typhimurium [14] = experiment: Mutagenicity in Salmonella typhimurium TA100 at 5 mg/ml after 48 hrs by AMES MPF assay in absence of Sprague-Dawley rat liver microsomal S9 fraction relative to baseline; assay type: toxicity, organism-based; conditions: salmonella enterica subsp. enterica serovar typhimurium; in short: as §1
Salmonella typhimurium [15] = experiment: Mutagenicity in Salmonella typhimurium TA98 at 1.25 mg/ml after 48 hrs by AMES MPF assay in presence of Sprague-Dawley rat liver microsomal S9 fraction relative to baseline; assay type: toxicity, organism-based; conditions: salmonella enterica subsp. enterica serovar typhimurium; in short: as §1
Salmonella typhimurium [16] = experiment: Mutagenicity in Salmonella typhimurium TA98 at 0.625 mg/ml after 48 hrs by AMES MPF assay in presence of Sprague-Dawley rat liver microsomal S9 fraction relative to baseline; assay type: toxicity, organism-based; conditions: salmonella enterica subsp. enterica serovar typhimurium; in short: as §1
Salmonella typhimurium [17] = experiment: Mutagenicity in Salmonella typhimurium TA98 at 0.3125 mg/ml after 48 hrs by AMES MPF assay in absence of Sprague-Dawley rat liver microsomal S9 fraction relative to baseline; assay type: toxicity, organism-based; conditions: salmonella enterica subsp. enterica serovar typhimurium; in short: as §1
Aspergillus parasiticus = experiment: Antifungal activity against Aspergillus parasiticus NRRL 465 after 72 hrs by broth microdilution assay; assay type: functional; conditions: NRRL 465, 72 h; in short: as §2
Salmonella typhimurium [18] = experiment: Mutagenicity in Salmonella typhimurium TA100 at 0.625 mg/ml after 48 hrs by AMES MPF assay in presence of Sprague-Dawley rat liver microsomal S9 fraction relative to baseline; assay type: toxicity, organism-based; conditions: salmonella enterica subsp. enterica serovar typhimurium; in short: as §1
Salmonella typhimurium [19] = experiment: Mutagenicity in Salmonella typhimurium TA100 at 2.5 mg/ml after 48 hrs by AMES MPF assay in presence of Sprague-Dawley rat liver microsomal S9 fraction relative to baseline; assay type: toxicity, organism-based; conditions: salmonella enterica subsp. enterica serovar typhimurium; in short: as §1
Candida parapsilosis = experiment: Antifungal activity against Candida parapsilosis NRLL Y 12696 after 48 hrs by broth microdilution assay; assay type: functional; conditions: Lodderomyces parapsilosis, NRLL Y 12696, 48 h; in short: as §3
Salmonella typhimurium [20] = experiment: Mutagenicity in Salmonella typhimurium TA98 at 5 mg/ml after 48 hrs by AMES MPF assay in presence of Sprague-Dawley rat liver microsomal S9 fraction relative to baseline; assay type: toxicity, organism-based; conditions: salmonella enterica subsp. enterica serovar typhimurium; in short: as §1
A549 = experiment: Antiproliferative activity against human A549 cells after 24 hrs by XTT assay; assay type: functional, cell-based; conditions: A549, 24 h; in short: as §4
Salmonella typhimurium [21] = experiment: Mutagenicity in Salmonella typhimurium TA98 at 0.3125 mg/ml after 48 hrs by AMES MPF assay in presence of Sprague-Dawley rat liver microsomal S9 fraction relative to baseline; assay type: toxicity, organism-based; conditions: salmonella enterica subsp. enterica serovar typhimurium; in short: as §1
Salmonella typhimurium [22] = experiment: Mutagenicity in Salmonella typhimurium TA100 at 0.625 mg/ml after 48 hrs by AMES MPF assay in absence of Sprague-Dawley rat liver microsomal S9 fraction relative to baseline; assay type: toxicity, organism-based; conditions: salmonella enterica subsp. enterica serovar typhimurium; in short: as §1
Candida tropicalis = experiment: Antifungal activity against Candida tropicalis NRLL Y 12968 after 48 hrs by broth microdilution assay; assay type: functional; conditions: NRLL Y 12968, 48 h; in short: as §3
Nakaseomyces glabratus = experiment: Antifungal activity against Candida glabrata clinical isolate after 48 hrs by broth microdilution assay; assay type: functional; in short: as §3
Salmonella typhimurium [23] = experiment: Mutagenicity in Salmonella typhimurium TA98 at 0.625 mg/ml after 48 hrs by AMES MPF assay in absence of Sprague-Dawley rat liver microsomal S9 fraction relative to baseline; assay type: toxicity, organism-based; conditions: salmonella enterica subsp. enterica serovar typhimurium; in short: as §1
Salmonella typhimurium [24] = experiment: Mutagenicity in Salmonella typhimurium TA98 at 0.156 mg/ml after 48 hrs by AMES MPF assay in presence of Sprague-Dawley rat liver microsomal S9 fraction relative to baseline; assay type: toxicity, organism-based; conditions: salmonella enterica subsp. enterica serovar typhimurium; in short: as §1
Salmonella typhimurium [25] = experiment: Mutagenicity in Salmonella typhimurium TA100 at 0.156 mg/ml after 48 hrs by AMES MPF assay in presence of Sprague-Dawley rat liver microsomal S9 fraction relative to baseline; assay type: toxicity, organism-based; conditions: salmonella enterica subsp. enterica serovar typhimurium; in short: as §1

- MIC (Aspergillus flavus): 125 µg/mL (≈ 251 µM)
- MIC (Fusarium solani): 250 µg/mL (≈ 502 µM)
- MIC ([Candida] zeylanoides): 250 µg/mL (≈ 502 µM)
- MIC (Pichia kudriavzevii): 250 µg/mL (≈ 502 µM)
- MIC (Candida albicans): 250 µg/mL (≈ 502 µM)
- MIC (Aspergillus niger): 250 µg/mL (≈ 502 µM)
- MIC (Aspergillus parasiticus): 250 µg/mL (≈ 502 µM)
- MIC (Candida parapsilosis): 250 µg/mL (≈ 502 µM)
- IC50 (A549): > 500 µg/mL
- MIC (Candida tropicalis): 250 µg/mL (≈ 502 µM)
- MIC (Nakaseomyces glabratus): 125 µg/mL (≈ 251 µM)
Compound: Cc1ccc(C2=NN(c3nc(-c4ccc(S(C)(=O)=O)cc4)cs3)C(c3ccc(F)cc3)C2)s1 (stereo unspecified)
- fold change (FC) (Salmonella typhimurium [1]): 1.04
- fold change (FC) (Salmonella typhimurium [2]): 0.78
- fold change (FC) (Salmonella typhimurium [3]): 0.89
- fold change (FC) (Salmonella typhimurium [4]): 0.52
- fold change (FC) (Salmonella typhimurium [5]): 0.8
- fold change (FC) (Salmonella typhimurium [6]): 0.73
- fold change (FC) (Salmonella typhimurium [7]): 0.52
- fold change (FC) (Salmonella typhimurium [8]): 0.93
- fold change (FC) (Salmonella typhimurium [9]): 1.36
- fold change (FC) (Salmonella typhimurium [10]): 0.67
- fold change (FC) (Salmonella typhimurium [11]): 0.67
- fold change (FC) (Salmonella typhimurium [12]): 0.89
- IC50 [13]: 374 µg/mL (≈ 751 µM)
- fold change (FC) (Salmonella typhimurium [14]): 1.09
- fold change (FC) (Salmonella typhimurium [15]): 0.95
- fold change (FC) (Salmonella typhimurium [16]): 1.63
- fold change (FC) (Salmonella typhimurium [17]): 0.22
- fold change (FC) (Salmonella typhimurium [18]): 0.93
- fold change (FC) (Salmonella typhimurium [19]): 1.26
- fold change (FC) (Salmonella typhimurium [20]): 0.81
- fold change (FC) (Salmonella typhimurium [21]): 0.27
- fold change (FC) (Salmonella typhimurium [22]): 0.99
- fold change (FC) (Salmonella typhimurium [23]): 0.44
- fold change (FC) (Salmonella typhimurium [24]): 0.41
- fold change (FC) (Salmonella typhimurium [25]): 0.73
